Reference: article PMC10072273 (International Journal of Nanomedicine, 2023)

Assays:
[1] = test system: K562 cells; assay: Cytotoxicity; assay type: cell-based; details: Homo sapiens, K562, 72 h, read-out: Antiproliferative activity IC50, K562 cells
In short: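 K562 cells were grown in RPMI-1640 with 10% heat-inactivated FBS and penicillin/streptomycin at 37°C, 5% CO2. Seeded at 8,000 cells/well, rested 24 h, then exposed 72 h to a concentration series. MTS reagent was added in phenol-red-free DMEM for 1 h at 37°C and absorbance read at 490 nm. Response was taken relative to control and IC50 fitted. Triplicates per experiment, 3–4 experiments.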

[2] = test system: TLR8; assay: mRNA expression; assay type: cell-based, human; details: RAJI cells, 24 h
In short: (§1)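 RAJI cells treated 24 h with test nanomaterial (347, 174, 84 µM) or reference BTK inhibitor (30, 15 µM). Total RNA extracted with TRIzol and 1 µg reverse-transcribed. qPCR run as 95°C 60 s, then 40 cycles of 95°C 15 s, primer-specific annealing 30 s, 72°C 30 s, with melt-curve check. Expression by 2−ΔΔCT vs HPRT1. ≥4 experiments, mean ± SD, ANOVA with Dunnett's test vs untreated.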

[3] = test system: ARID3A; assay: mRNA expression; assay type: cell-based, human; details: RAJI cells, 30 µM ibrutinib, 24 h
In short: as §1

[4] = test system: c-Myc; assay: Immunoblotting in RAJI cells after anti-IgM stimulation; assay type: cell-based, human; details: 20 µM ibrutinib, 24 h
In short: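 RAJI cells seeded at 500,000 per dish. Next day they were stimulated with anti-human IgM (12 µg/mL, 10 min), then the medium was replaced with test nanomaterial (347, 174 µM) or reference inhibitor (20 µM) for 24 h. Lysed on ice in RIPA with protease/phosphatase inhibitors and EDTA, then BCA-normalised SDS-PAGE onto nitrocellulose. Primary antibodies 1:1000 overnight at 4°C, loading controls 1:2000, HRP secondary, chemiluminescence, densitometry. 4–5 experiments.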

[5] = test system: calcium levels in RAJI cells; assay: Calcium assay; assay type: cell-based, human; details: 24 h, HDGF 347 and 174 µM, ibrutinib 30 and 15 µM
In short: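 RAJI cells seeded at 40,000/well and held 24 h at 37°C. Medium was replaced with test nanomaterial (347, 174 µM) or reference BTK inhibitor (30, 15 µM) for 24 h. Cells were washed in cold PBS, loaded with Fluo-4 AM (5 µM, 30 min, 37°C), washed, and resuspended in serum-free, phenol-red-free DMEM. Fluorescence read at ex 485/em 520 nm. ≥3 experiments, mean ± SD, ANOVA with Dunnett's test vs untreated.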

[6] = test system: p62; assay: mRNA expression; assay type: cell-based, human; details: RAJI cells, ibrutinib 15 µM, 24 h
In short: as §1

[7] = test system: BTK; assay: mRNA expression; assay type: cell-based, human; details: RAJI cells, ibrutinib, 24 h
In short: as §1

[8] = test system: NFAT; assay: mRNA expression; assay type: cell-based, human; details: RAJI cells, 24 h
In short: as §1

`C=CC(=O)N1CCC[C@@H](n2nc(-c3ccc(Oc4ccccc4)cc3)c3c(N)ncnc32)C1` [ibrutinib] was tested, and the IC50 [1] was 850 nM, the “Expression of TLR8” value [2] was “significant decrease” and the “Expression of ARID3A” value [3] was “almost two-fold downregulation”. For the same compound, the c-Myc protein expression [4] was “slight downregulation”, the Cellular calcium levels [5] was “drop dramatically” and the “Expression of p62” value [6] was “almost three-fold increase”. For the same compound, the BTK gene expression [7] was “increased” and the “Expression of NFAT” value [8] was “significant decrease”.
